Assays:
NCI-H226 = experiment: Antitumor activity against human NCI-H226 cells after 48 hrs by MTT assay; type: functional, cell-based; details: NCI-H226, 48 h
In short: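 Cells grown at 37 °C in humidified 5% CO2, seeded at 1×10^4 cells/well, and allowed to attach for 24 h. They were then exposed to a range of concentrations for 48 h, washed with PBS, and given 1 mg/ml MTT for 2 h. Formazan was dissolved in DMSO and read at 570 nm.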

ACHN = experiment: Antitumor activity against human ACHN cells after 48 hrs by MTT assay; type: functional, cell-based

IC50 (NCI-H226): 25 µM | IC50 (ACHN): 0.3 µM
Compound: OCc1ccc(-c2nn(Cc3ccccc3)c3ccccc23)o1

Reference: ChEMBL document CHEMBL1157034, “Synthesis of 1-benzyl-3-(5-hydroxymethyl-2-furyl)selenolo[3,2-c]pyrazole derivatives as new anticancer agents” (Eur J Med Chem, 2010)
